From ChEMBL document CHEMBL3822362, “Effects of N-Substitutions on the Tetrahydroquinoline (THQ) Core of Mixed-Efficacy μ-Opioid Receptor (MOR)/δ-Opioid Receptor (DOR) Ligands” (J Med Chem, 2016) come the findings set out here.

Experiment [1] deals with T1, Mu-type opioid receptor (Rattus norvegicus, UniProt P33535). The experiment is described as follows: Displacement of [3H]diprenorphine from rat MOR transfected in rat C6 cell membranes after 1 hr by liquid scintillation counting. Put shortly:
(§1)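 Membranes (20 μg protein/tube) in 50 mM Tris-HCl pH 7.4 with 0.2 nM [3H]diprenorphine and varying peptidomimetic concentrations, 1 h at room temperature to equilibrium. GF/C filtration, five buffer washes, scintillation counting. Nonspecific binding with 10 μM naloxone.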

The target of experiment [2] is T2, Delta-type opioid receptor (Rattus norvegicus, UniProt P33533). The experiment is described as follows: Displacement of [3H]diprenorphine from rat DOR transfected in rat C6 cell membranes after 1 hr by liquid scintillation counting. The gist of the method:
as §1

Experiment [3] concerns the target T3, Kappa-type opioid receptor (Homo sapiens, UniProt P41145). The experiment can be described thus: Displacement of [3H]diprenorphine from human KOR expressed in CHO cell membranes after 1 hr by liquid scintillation counting. Put shortly:
as §1

For experiment [4], the target named is Mu-type opioid receptor (Rattus norvegicus) (UniProt P33535). The experiment is described as follows: Agonist activity at rat MOR transfected in rat C6 cell membranes at 10 uM after 1 hr by [35S]GTPgammaS assay relative to DAMGO. It is filed as functional. Put shortly: (§2)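 Membranes (10–20 μg protein) from cells grown to confluence in DMEM/10% FBS, incubated 1 h at 25 °C in 50 mM Tris-HCl, 100 mM NaCl, 5 mM MgCl2, pH 7.4 with 0.1 nM [35S]GTPγS, 30 μM GDP and varying peptidomimetic concentrations. Filtered on GF/C, counted by scintillation. % stimulation relative to 10 μM DAMGO (MOR), DPDPE (DOR) or U69,593 (KOR).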
Mu-type opioid receptor (Rattus norvegicus), sequence (P33535 whole entry): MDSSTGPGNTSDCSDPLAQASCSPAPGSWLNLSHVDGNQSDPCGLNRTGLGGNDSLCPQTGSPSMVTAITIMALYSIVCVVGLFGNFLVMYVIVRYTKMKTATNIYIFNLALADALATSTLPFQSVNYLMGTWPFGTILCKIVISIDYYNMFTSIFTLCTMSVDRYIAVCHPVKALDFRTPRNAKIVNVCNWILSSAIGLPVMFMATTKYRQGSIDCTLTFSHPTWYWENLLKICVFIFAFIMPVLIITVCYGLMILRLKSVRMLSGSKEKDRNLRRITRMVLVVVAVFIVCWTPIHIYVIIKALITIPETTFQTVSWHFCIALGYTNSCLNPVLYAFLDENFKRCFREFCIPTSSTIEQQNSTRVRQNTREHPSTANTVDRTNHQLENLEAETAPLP

Experiment [5] has as its target Delta-type opioid receptor (Rattus norvegicus) (UniProt P33533). The experiment can be described thus: Agonist activity at rat DOR transfected in rat C6 cell membranes at 10 uM after 1 hr by [35S]GTPgammaS assay relative to DPDPE. It is filed as functional. The gist of the method:
as §2

The target of experiment [6] is T3, Kappa-type opioid receptor. The experiment is described as follows: Agonist activity at human KOR expressed in CHO cell membranes at 10 uM after 1 hr by [35S]GTPgammaS assay relative to U69,593. The class given is functional. The gist of the method: as §2
Experiment [7] concerns the target T1, Mu-type opioid receptor. The experiment can be described thus: Agonist activity at rat MOR transfected in rat C6 cell membranes after 1 hr by [35S]GTPgammaS assay. The class given is functional. Put shortly: as §2
Experiment [8] addresses T2, Delta-type opioid receptor. The experiment can be described thus: Agonist activity at rat DOR transfected in rat C6 cell membranes after 1 hr by [35S]GTPgammaS assay. It is filed as functional. Put shortly:
as §2

The target of experiment [9] is T3, Kappa-type opioid receptor. The experiment can be described thus: Agonist activity at human KOR expressed in CHO cell membranes after 1 hr by [35S]GTPgammaS assay. It is filed as functional. The gist of the method:
as §2

Experiment [10] relates to Mus musculus. The experiment is described as follows: Antinociceptive activity in C57BL/6 mouse assessed as increase in latency time to tail flick at 1 to 10 mg/kg, ip measured at 30 min interval by warm water tail withdrawal assay. It is filed as functional, organism-based. Put shortly: (§3)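 Adult male C57BL/6 mice, 20–30 g, 8–16 weeks. Saline ip, baseline read 30 min later. Then three increasing ip doses every 30 min, in water or 1:1:8 ethanol:Alkumuls:water, giving cumulative 1, 3.2 and 10 mg/kg. Tail tip (2–3 cm) put in 50 °C water 30 min after each injection; latency to withdraw or flick read, 20 s cutoff; n = 3.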

Experiment [11] relates to Mus musculus. The experiment can be described thus: Antinociceptive activity in C57BL/6 mouse assessed as increase in latency time to tail flick at 1 to 3.2 mg/kg, ip measured at 30 min interval by warm water tail withdrawal assay. It is filed as functional, organism-based. The gist of the method:
as §3

Experiment [12] concerns Mus musculus. The experiment is described as follows: Antinociceptive activity in C57BL/6 mouse assessed as time duration of action at 10 mg/kg, ip by warm water tail withdrawal assay. The class given is functional. Put shortly:
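Male C57BL/6 mice given a single 10 mg/kg ip dose. Tail-withdrawal latency in 50 °C water (2–3 cm tail tip, 20 s cutoff) read at varying times after dosing to follow duration of antinociception; n = 3.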

Experiment [13] deals with Mus musculus. The experiment can be described thus: Antinociceptive activity in C57BL/6 mouse assessed as latency time to tail flick at 10 mg/kg, ip measured at 30 min interval by warm water tail withdrawal assay. It is filed as functional. The gist of the method: as §3

Calls of active or inactive are those of the source. Bounds are passed on as bounds.

T1 sequence (P33535 whole entry): as above
T3 sequence (P41145 whole entry): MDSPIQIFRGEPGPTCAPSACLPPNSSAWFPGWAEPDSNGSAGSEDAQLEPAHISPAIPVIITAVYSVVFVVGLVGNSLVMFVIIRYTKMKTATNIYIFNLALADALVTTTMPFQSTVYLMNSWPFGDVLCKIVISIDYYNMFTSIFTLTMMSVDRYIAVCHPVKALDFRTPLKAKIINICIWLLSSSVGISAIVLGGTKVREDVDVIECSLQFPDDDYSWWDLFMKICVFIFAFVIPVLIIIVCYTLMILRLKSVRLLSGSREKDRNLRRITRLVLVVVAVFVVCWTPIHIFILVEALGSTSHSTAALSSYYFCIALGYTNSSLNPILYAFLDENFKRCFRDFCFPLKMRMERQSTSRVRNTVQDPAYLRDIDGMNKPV
T2 sequence (P33533 whole entry): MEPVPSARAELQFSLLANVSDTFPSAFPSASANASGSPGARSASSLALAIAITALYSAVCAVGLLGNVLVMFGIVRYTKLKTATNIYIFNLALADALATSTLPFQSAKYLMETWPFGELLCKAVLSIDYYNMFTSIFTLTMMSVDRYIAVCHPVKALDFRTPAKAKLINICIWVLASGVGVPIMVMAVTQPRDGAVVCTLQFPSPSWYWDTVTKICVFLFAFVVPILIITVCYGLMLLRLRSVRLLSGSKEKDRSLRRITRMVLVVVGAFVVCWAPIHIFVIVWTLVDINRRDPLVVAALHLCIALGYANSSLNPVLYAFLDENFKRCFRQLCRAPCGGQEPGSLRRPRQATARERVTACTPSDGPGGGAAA
Delta-type opioid receptor (Rattus norvegicus), sequence (P33533 whole entry): as above

Take `COCC(=O)N1CC[C@@H](NC(=O)[C@@H](N)Cc2c(C)cc(O)cc2C)c2cc(Cc3ccccc3)ccc21`: the Ki worked out at 0.15 nM at Mu-type opioid receptor [1], 2.1 nM in experiment [2] and 34 nM in experiment [3]. In addition, the Emax was determined as 91% in [4], 47% in experiment [5] and 38% in experiment [6]. In addition, the EC50 at Mu-type opioid receptor [7] is 3 nM; in experiment [8] (read-out: EC50), 67 nM; in [9] (read-out: EC50), above 1700 nM. The result in the experiment on Mus musculus [10] was inactive.
Turning to `Cc1cc(O)cc(C)c1C[C@H](N)C(=O)N[C@@H]1CCNc2ccc(Cc3ccccc3)cc21`, the outcome in the experiment with Mus musculus [11] was inactive. In addition, in the experiment with Mus musculus [12], the Time amounted to 1 h.
As to `CCC(=O)N1CC[C@@H](NC(=O)[C@@H](N)Cc2c(C)cc(O)cc2C)c2cc(Cc3ccccc3)ccc21`, the Ki was 0.12 nM at Mu-type opioid receptor [1], 1.1 nM in [2] and 40 nM in experiment [3]. Moreover, the Emax in [4] is 96%; in [5], 58%; in experiment [6], 32%. The EC50 on Mu-type opioid receptor [7] is 3.9 nM; in [8] (read-out: EC50) it was 32 nM; in experiment [9] (read-out: EC50) it was 880 nM.
Consider `COC(=O)N1CC[C@@H](NC(=O)[C@@H](N)Cc2c(C)cc(O)cc2C)c2cc(Cc3ccc4ccccc4c3)ccc21`, for which the Ki at Mu-type opioid receptor [1] is 0.32 nM; in experiment [2], 1 nM; in experiment [3], 190 nM. Also, the Emax in [4] was 110%. The EC50 was 0.39 nM on Mu-type opioid receptor [7], “Not Active” in experiment [8] (c6) and “Not Active” in experiment [9] (cho). The result in the experiment on Mus musculus [10] was inactive.
For `CCOC(=O)CN1CC[C@@H](NC(=O)[C@@H](N)Cc2c(C)cc(O)cc2C)c2cc(Cc3ccccc3)ccc21`, the Ki on Mu-type opioid receptor [1] is 0.37 nM; in experiment [2], 0.58 nM; in experiment [3], 15 nM. The Emax worked out at 79% in experiment [4], 34% in experiment [5] and 24% in [6]. In addition, the EC50 at Mu-type opioid receptor [7] was 5.1 nM; in [8] (read-out: EC50), 15 nM; in experiment [9] (read-out: EC50), above 1300 nM.
With `CCCC(=O)N1CC[C@@H](NC(=O)[C@@H](N)Cc2c(C)cc(O)cc2C)c2cc(Cc3ccccc3)ccc21`, the values for the Ki (at Mu-type opioid receptor [1]; in [2]; in experiment [3]) were 0.1 nM, 1 nM and 50 nM, respectively. Besides, the figures for the Emax in experiment [4], in experiment [5] and in experiment [6] were 53%, 44% and 22%, respectively. The results for the EC50 (on Mu-type opioid receptor [7]; in experiment [8] (read-out: EC50); in experiment [9] (read-out: EC50)) were 3.5 nM, 8.1 nM and above 1200 nM, respectively.
Regarding `Cc1cc(O)cc(C)c1C[C@H](N)C(=O)N[C@@H]1CCN(CC(N)=O)c2ccc(Cc3ccccc3)cc21`, the results for the Ki (on Mu-type opioid receptor [1]; in [2]; in [3]) were 0.23 nM, 2 nM and 4.3 nM, respectively. Further, the Emax in experiment [4] came to 99%; in experiment [5], 34%; in experiment [6], 49%. For the same molecule, the EC50 is 1.5 nM on Mu-type opioid receptor [7], 270 nM in experiment [8] (read-out: EC50) and 380 nM in [9] (read-out: EC50). Also, in the experiment on Mus musculus [10], the result was inactive.
On to `COC(=O)N1CC[C@@H](NC(=O)[C@@H](N)Cc2c(C)cc(O)cc2C)c2cc(Cc3ccccc3)ccc21`, for which the values for the Ki (at Mu-type opioid receptor [1]; in experiment [2]; in [3]) were 0.19 nM, 0.51 nM and 29 nM, respectively. The Emax in experiment [4] amounted to 95%; in experiment [5], 40%; in experiment [6] it was 28%. Besides, the EC50 on Mu-type opioid receptor [7] came out at 0.78 nM; in [8] (read-out: EC50), 14 nM; in [9] (read-out: EC50), 250 nM. The Time stood at 20 s with Mus musculus [13] and 1 h in the experiment with Mus musculus [12].
Turning to `Cc1cc(O)cc(C)c1C[C@H](N)C(=O)N[C@@H]1CCN(CC(=O)O)c2ccc(Cc3ccccc3)cc21`, the Ki on Mu-type opioid receptor [1] was 4.4 nM; in experiment [2], 67 nM; in experiment [3], 280 nM. The Emax in experiment [4] was 87%. The Emax entry in experiment [5] and in [6] was “inactive” each time. For the same molecule, the figures for the EC50 (at Mu-type opioid receptor [7]; in experiment [8] (c6); in experiment [9] (cho)) were 78 nM, “Not Active” and “Not Active”, respectively.
For the molecule `CCC(=O)N1CC[C@@H](NC(=O)[C@@H](N)Cc2c(C)cc(O)cc2C)c2cc(Cc3ccc4ccccc4c3)ccc21`, the values for the Ki (on Mu-type opioid receptor [1]; in experiment [2]; in experiment [3]) were 0.28 nM, 0.21 nM and 58 nM, respectively. Also, the values for the Emax in experiment [4] and in [6] were 75% and 15%, respectively. For the same molecule, the figures for the EC50 (on Mu-type opioid receptor [7]; in [8] (c6); in [9] (read-out: EC50)) were 13 nM, “Not Active” and above 1400 nM, respectively. Also, the outcome with Mus musculus [10] was inactive.
Take `Cc1cc(O)cc(C)c1C[C@H](N)C(=O)N[C@@H]1CCN(C(=O)C2CC2)c2ccc(Cc3ccccc3)cc21`: the Ki at Mu-type opioid receptor [1] is 0.1 nM; in experiment [2], 0.35 nM; in experiment [3], 25 nM. Further, the results for the Emax in [4], in [5] and in experiment [6] were 88%, 69% and 32%, respectively. Also, the EC50 at Mu-type opioid receptor [7] turned out to be 1.8 nM; in experiment [8] (read-out: EC50) it was 10 nM; in [9] (read-out: EC50) it was 1000 nM. Moreover, the Time in the experiment on Mus musculus [13] came to 11 s.
As to `Cc1cc(O)cc(C)c1C[C@H](N)C(=O)N[C@@H]1CCN(C(=O)C(C)C)c2ccc(Cc3ccccc3)cc21`, the Ki at Mu-type opioid receptor [1] was found to be 0.38 nM; in experiment [2], 0.53 nM; in [3], 76 nM. In addition, the Emax turned out to be 95% in experiment [4], 52% in experiment [5] and 41% in experiment [6]. Further, the EC50 on Mu-type opioid receptor [7] was 9.6 nM; in experiment [8] (read-out: EC50), 25 nM; in [9] (read-out: EC50), above 1300 nM. The outcome in the experiment with Mus musculus [10] was inactive.
For the molecule `Cc1cc(O)cc(C)c1C[C@H](N)C(=O)N[C@@H]1CCN(C(=O)C2CCC2)c2ccc(Cc3ccccc3)cc21`, the Ki was 0.23 nM on Mu-type opioid receptor [1], 0.15 nM in experiment [2] and 56 nM in experiment [3]. In addition, the Emax came out at 94% in experiment [4] and 58% in [5]. Also, in experiment [6], the Emax result was “inactive”. Also, the values for the EC50 (at Mu-type opioid receptor [7]; in experiment [8] (read-out: EC50); in experiment [9] (cho)) were 2.1 nM, 5.1 nM and “Not Active”, respectively. The outcome in the experiment on Mus musculus [10] was inactive.
For `CCCC(=O)N1CC[C@@H](NC(=O)[C@@H](N)Cc2c(C)cc(O)cc2C)c2cc(Cc3ccc4ccccc4c3)ccc21`, the Ki at Mu-type opioid receptor [1] was determined as 0.14 nM; in [2] it was 0.8 nM; in experiment [3] it was 64 nM. For the same molecule, the Emax in experiment [4] came out at 92%. In addition, the Emax entry in experiment [5] and in [6] was “inactive” in each case. The values for the EC50 (on Mu-type opioid receptor [7]; in experiment [8] (c6); in [9] (cho)) were 0.9 nM, “Not Active” and “Not Active”, respectively. Moreover, the result in the experiment on Mus musculus [10] was inactive.
With `Cc1cc(O)cc(C)c1C[C@H](N)C(=O)N[C@@H]1CCN(C(=O)c2ccccc2)c2ccc(Cc3ccccc3)cc21`, the Ki was 0.08 nM on Mu-type opioid receptor [1], 0.24 nM in [2] and 39 nM in experiment [3]. In addition, the Emax was 74% in [4] and 16% in experiment [6]. The EC50 at Mu-type opioid receptor [7] is 2.6 nM; in [8] (c6) it was “Not Active”; in [9] (read-out: EC50), 430 nM. Besides, the outcome with Mus musculus [10] was inactive.
For `CC(=O)N1CC[C@@H](NC(=O)[C@@H](N)Cc2c(C)cc(O)cc2C)c2cc(Cc3ccccc3)ccc21`, the result in the experiment with Mus musculus [10] was inactive.
